# Experiments:
# [1] = tested on: Staphylococcus epidermidis; test: Antibacterial activity against methicillin resistant Staphylococcus epidermidis RP62A ATCC 35984/CCUG 31568 after 48 hrs by microdilution method; assay type: functional; conditions: RP62A ATCC 35984/CCUG 31568, 48 h
# Method in brief: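 Broth microdilution (modified CLSI M07-A9) against the MRSE reference strain. Inoculum of about 2.5-3 × 10^4 cells/ml in Mueller-Hinton broth mixed 1:1 with serial compound dilutions; final DMSO ≤1%. Incubated 35 °C, 48 h.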
# Pseudomonas aeruginosa [2] = test: Antibacterial activity against Pseudomonas aeruginosa PAO1 DSM 19880 ATCC 15692 after 48 hrs by microdilution method; assay type: functional; conditions: PAO1 DSM 19880 ATCC 15692, 48 h
# Method in brief: (§1)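 Broth microdilution (CLSI M07-A9, modified) in Mueller-Hinton broth; inoculum about 2.5-3 × 10^4 cells/ml mixed 1:1 with serial compound dilutions. Stock solutions in up to 100% DMSO, final DMSO ≤1%. Incubated 35 °C for 48 h.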
# Enterococcus sp. = test: Antibacterial activity against Enterococcus sp. clinical isolates after 24 hrs by microdilution method; assay type: functional
# Method in brief: (§2)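 Clinical isolate screen by broth microdilution with about 1-1.2 × 10^6 cells/ml and 24 h incubation. MIC is the lowest concentration with no growth. For isolate collections, MIC90 is the MIC inhibiting ≥90% of isolates. Multidrug resistance was defined as resistance to at least […] antimicrobial class.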
# Klebsiella pneumoniae = test: Antibacterial activity against Klebsiella pneumoniae clinical isolates after 24 hrs by microdilution method; assay type: functional; method in brief: as §2
# [3] = Selectivity index, ratio of EC50 for human RBC to MIC for methicillin resistant Staphylococcus epidermidis RP62A ATCC 35984/CCUG 31568; assay type: toxicity; conditions: human red blood cells (RBC), read-out: Selectivity Index
# Method in brief: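 SI = hemolytic EC50 / MRSE MIC. Hemolysis: washed human RBCs (heparinized blood, healthy adult donor) at 10% in PBS pH 7.4, mixed 9:1 with serial compound dilutions, 37 °C for 1 h. 0.05% Triton X-100 set 100% lysis, 0.5% DMSO set baseline. MIC from MHB microdilution, 35 °C, […].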
# Bacillus subtilis = test: Antibacterial activity against Bacillus subtilis 168 ATCC 23857 after 48 hrs by microdilution method; assay type: functional; conditions: subsp. subtilis str. 168 ATCC 23857, 48 h; method in brief: as §1
# Staphylococcus aureus [4] = test: Antibacterial activity against Staphylococcus aureus clinical isolates after 24 hrs by microdilution method; assay type: functional; method in brief: as §2
# Staphylococcus aureus [5] = test: Antibacterial activity against Staphylococcus aureus ATCC 9144 after 48 hrs by microdilution method; assay type: functional; conditions: ATCC 9144, 48 h; method in brief: as §1
# Pseudomonas aeruginosa [6] = test: Antibacterial activity against Pseudomonas aeruginosa clinical isolates after 24 hrs by microdilution method; assay type: functional; method in brief: as §2
# Escherichia coli [7] = test: Antibacterial activity against Escherichia coli ATCC 25922 after 48 hrs by microdilution method; assay type: functional; conditions: ATCC 25922, 48 h; method in brief: as §1
# [8] = tested on: Corynebacterium glutamicum; test: Antibacterial activity against Corynebacterium glutamicum ATCC 13032 after 48 hrs by microdilution method; assay type: functional; conditions: ATCC 13032, 48 h; method in brief: as §1
# [9] = tested on: Staphylococcus epidermidis; test: Antibiofilm activity against Staphylococcus epidermidis RP62A ATCC 35984/CCUG 31568 incubated for 24 +/- 2 hrs by crystal violet staining based assay; assay type: functional
# Method in brief: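 Mature S. epidermidis RP62A biofilms: filtered overnight TSB culture adjusted to 2 McFarland, diluted in TSB with 1% glucose to about 6 × 10^6 CFU/ml, grown 24 ± 2 h at 37 °C static, then PBS-washed. Compounds in 50% TSBglu added for 24 ± 2 h at 37 °C. Biomass given as % of untreated control; ≥90% eradication threshold. Compounds tested at 2x, 5x and 10x MIC, 4-8 parallels on 2-3 plates, highest and lowest values excluded.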
# Escherichia coli [10] = test: Antibacterial activity against Escherichia coli clinical isolates after 24 hrs by microdilution method; assay type: functional; method in brief: as §2
# Erythrocyte = test: Hemolytic activity against human RBC measured after 1 hr; assay type: cell-based
# Method in brief: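 Washed human RBCs from a healthy donor (heparinized) at 10% in PBS pH 7.4, mixed 9:1 with serial compound dilutions, 37 °C for 1 h. Baseline set by 0.5% DMSO in 50% PBS, 100% lysis by 0.05% Triton X-100. EC50 is the concentration giving 50% lysis.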
# MRC5 = test: Cytotoxicity against human MRC5 cells after 72 hrs by MTS assay; assay type: cell-based; conditions: MRC5, 72 h
# Method in brief: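 MRC-5 lung fibroblasts in DMEM with 10% FBS, 37 °C, 5% CO2; seeded at 4000 cells/well, adhered 24 h, medium replaced. Two-fold dilutions up to 100 µg/ml for 72 h, then MTS for 1 h and absorbance at 485 nm. Controls were 1% DMSO (negative) and 0.5% Triton X-100 (positive). EC50 is the concentration giving 50% inhibition of survival.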
Structure (SMILES),MIC [1],MIC (Pseudomonas aeruginosa [2]),MIC (Enterococcus sp.),MIC (Klebsiella pneumoniae),selectivity ratio [3],MIC (Bacillus subtilis),MIC (Staphylococcus aureus [4]),MIC (Staphylococcus aureus [5]),MIC (Pseudomonas aeruginosa [6]),MIC (Escherichia coli [7]),MIC [8],MBIC=>90 [9],MIC (Escherichia coli [10]),EC50 (Erythrocyte),EC50 (MRC5)
CC(C)(C)c1cc(C(C)(C)C)cc(S(=O)(=O)Nc2ccc(CC(=O)NCCNC(=N)N)cc2)c1.Cl,8 µg/mL,64 µg/mL,32 µg/mL,128 µg/mL,13,8 µg/mL,16 µg/mL,16 µg/mL,64 µg/mL,64 µg/mL,8 µg/mL,40 µg/mL,64 µg/mL,101 µg/mL,55 µg/mL
CC(C)(C)c1cc(C(C)(C)C)cc(S(=O)(=O)N2CCC(C(=O)NCCNC(=N)N)CC2)c1.Cl,16 µg/mL,128 µg/mL,,,8,16 µg/mL,,16 µg/mL,,64 µg/mL,4 µg/mL,80 µg/mL,,124 µg/mL,> 100 µg/mL
CC(C)(C)c1cc(C(C)(C)C)cc(S(=O)(=O)Nc2ccc(CC(=O)NCCN)cc2)c1.Cl,16 µg/mL,64 µg/mL,,,5,16 µg/mL,,32 µg/mL,,64 µg/mL,16 µg/mL,,,73 µg/mL,20 µg/mL
Cl.N=C(N)NCCNC(=O)c1ccc(NS(=O)(=O)c2ccc3ccccc3c2)cc1,32 µg/mL,> 128 µg/mL,> 128 µg/mL,> 128 µg/mL,> 4,64 µg/mL,128 µg/mL,64 µg/mL,> 128 µg/mL,> 128 µg/mL,32 µg/mL,160 µg/mL,> 128 µg/mL,> 128 µg/mL,> 100 µg/mL
CN(c1ccc(C(=O)NCCNC(=N)N)cc1)S(=O)(=O)c1cc(C(C)(C)C)cc(C(C)(C)C)c1.Cl,4 µg/mL,16 µg/mL,32 µg/mL,64 µg/mL,11,4 µg/mL,4 µg/mL,4 µg/mL,16 µg/mL,32 µg/mL,2 µg/mL,40 µg/mL,32 µg/mL,45 µg/mL,36 µg/mL
CC(C)(C)c1cc(C(C)(C)C)cc(S(=O)(=O)NCc2ccc(C(=O)NCCNC(=N)N)cc2)c1.Cl,8 µg/mL,32 µg/mL,64 µg/mL,128 µg/mL,14,8 µg/mL,16 µg/mL,16 µg/mL,64 µg/mL,32 µg/mL,4 µg/mL,80 µg/mL,128 µg/mL,113 µg/mL,> 100 µg/mL
CC(C)(C)c1cc(C(C)(C)C)cc(S(=O)(=O)Nc2ccccc2C(=O)NCCNC(=N)N)c1.Cl,8 µg/mL,64 µg/mL,32 µg/mL,128 µg/mL,10,8 µg/mL,8 µg/mL,4 µg/mL,32 µg/mL,32 µg/mL,4 µg/mL,,64 µg/mL,77 µg/mL,42 µg/mL
CC(C)(C)c1cc(C(C)(C)C)cc(S(=O)(=O)Nc2ccc(C(=O)NCCN)cc2)c1.Cl,32 µg/mL,64 µg/mL,,,2,16 µg/mL,,32 µg/mL,,64 µg/mL,8 µg/mL,,,63 µg/mL,25 µg/mL
CC(C)(C)c1cc(C(C)(C)C)cc(S(=O)(=O)Nc2cc3ccccc3cc2C(=O)NCCN)c1.Cl,4 µg/mL,32 µg/mL,8 µg/mL,128 µg/mL,5,4 µg/mL,8 µg/mL,4 µg/mL,32 µg/mL,8 µg/mL,2 µg/mL,,32 µg/mL,21 µg/mL,22 µg/mL
CC(C)(C)c1cc(C(C)(C)C)cc(S(=O)(=O)N2CCC[C@H]2C(=O)NCCNC(=N)N)c1.Cl,32 µg/mL,128 µg/mL,,,> 4,32 µg/mL,,64 µg/mL,,> 128 µg/mL,8 µg/mL,,,> 128 µg/mL,> 100 µg/mL
